Test results as given in ChEMBL document CHEMBL3124903, “Synthesis, docking and evaluation of antioxidant and antimicrobial activities of novel 1,2,4-triazolo[3,4-b][1,3,4]thiadiazol-6-yl)selenopheno[2,3-d]pyrimidines” (Eur J Med Chem, 2014).
≈ marks a conversion by molar mass, not a printed value.

Legend:
Assay type in all cases: functional
Escherichia coli = test: Antibacterial activity against Escherichia coli assessed as growth inhibition by microdilution broth susceptibility assay
Aspergillus flavus = test: Antifungal activity against Aspergillus flavus assessed as growth inhibition by NCCLS broth dilution assay
[1] = test system: Radical scavenging activity; test: Antioxidant activity assessed as DPPH radical scavenging activity after 30 mins by spectrophotometric assay
How it was run: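 The compound is mixed with methanolic DPPH and incubated for 30 min at room temperature. Absorbance is read against a blank at 517 nm. Percent scavenging is taken from absorbance of a control with all reagents except the compound versus the sample. Runs are in triplicate, and IC50 is reported.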

[2] = Antioxidant activity assessed as NO radical scavenging activity after 150 mins by griess reagent method
Klebsiella pneumoniae = test: Antibacterial activity against Klebsiella pneumoniae assessed as growth inhibition by microdilution broth susceptibility assay
[3] = Antioxidant activity assessed as H2O2 radical scavenging activity
Candida albicans = test: Antifungal activity against Candida albicans assessed as growth inhibition by NCCLS broth dilution assay
How it was run: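 Yeast susceptibility is tested by the NCCLS reference broth dilution method. MIC is read as the endpoint, and a DMSO vehicle control is included.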

Bacillus subtilis = test: Antibacterial activity against Bacillus subtilis assessed as growth inhibition by microdilution broth susceptibility assay
Staphylococcus aureus = test: Antibacterial activity against Staphylococcus aureus assessed as growth inhibition by microdilution broth susceptibility assay

Structure (SMILES)	MIC (Escherichia coli) [µg/mL]	MIC (Aspergillus flavus) [µg/mL]	IC50 [1] [µg/mL]	IC50 [2] [µg/mL]	MIC (Klebsiella pneumoniae) [µg/mL]	IC50 [3] [µg/mL]	MIC (Candida albicans) [µg/mL]	MIC (Bacillus subtilis) [µg/mL]	MIC (Staphylococcus aureus) [µg/mL]
Cc1ccc(-c2nnc3sc(-c4[se]c5ncnc(Nc6ccc(F)c(Cl)c6)c5c4C)nn23)cc1	12.5	12.5 (≈ 22.5 µM)	12.86 (≈ 23.2 µM)	16.52 (≈ 29.8 µM)	12.5	18.36 (≈ 33.1 µM)	25 (≈ 45.1 µM)	12.5	6.25
Cc1c(-c2nn3c(-c4ccccc4)nnc3s2)[se]c2ncnc(Nc3ccc(Cl)cc3)c12	> 100	50 (≈ 95.6 µM)	14.82 (≈ 28.3 µM)	18.41 (≈ 35.2 µM)	> 100	17.03 (≈ 32.6 µM)	> 100	> 100	50
COc1ccc(-c2nnc3sc(-c4[se]c5ncnc(Nc6ccc(F)c(Cl)c6)c5c4C)nn23)cc1	6.25	3.12 (≈ 5.47 µM)	10.41 (≈ 18.2 µM)	12.74 (≈ 22.3 µM)	6.25	17.08 (≈ 29.9 µM)	3.12 (≈ 5.47 µM)	3.12	6.25
Cc1cc(C(C)(C)C)c(O)c(C(C)(C)C)c1 [BUTYLATED HYDROXYTOLUENE]			16.53 (≈ 75 µM)	19.06 (≈ 86.5 µM)		17.82 (≈ 80.9 µM)			
Cc1c(-c2nn3c(-c4ccc(O)cc4)nnc3s2)[se]c2ncnc(Nc3ccc(F)c(Cl)c3)c12	3.12	1.56 (≈ 2.8 µM)	9.46 (≈ 17 µM)	8.2 (≈ 14.7 µM)	3.12	12.54 (≈ 22.5 µM)	1.56 (≈ 2.8 µM)	3.12	3.12
Cc1c(-c2nn3c(-c4ccc([N+](=O)[O-])cc4)nnc3s2)[se]c2ncnc(Nc3ccc(F)c(Cl)c3)c12	50	> 100	26.94 (≈ 46 µM)	30.17 (≈ 51.5 µM)	50	36.42 (≈ 62.2 µM)	> 100	100	100
OC(Cn1cncn1)(Cn1cncn1)c1ccc(F)cc1F [FLUCONAZOLE]		3.12 (≈ 10.2 µM)					3.12 (≈ 10.2 µM)		
Cc1c(-c2nn3c(-c4ccccc4)nnc3s2)[se]c2ncnc(Nc3ccc(F)c(Cl)c3)c12	100	50 (≈ 92.4 µM)	13.24 (≈ 24.5 µM)	20.27 (≈ 37.5 µM)	100	22.92 (≈ 42.4 µM)	25 (≈ 46.2 µM)	50	50
Cc1ccc(-c2nnc3sc(-c4[se]c5ncnc(Nc6ccc(Cl)cc6)c5c4C)nn23)cc1	50	50 (≈ 93.1 µM)	13.31 (≈ 24.8 µM)	21.64 (≈ 40.3 µM)	25	19.14 (≈ 35.6 µM)	> 100	50	25
Cc1c(-c2nn3c(-c4ccc([N+](=O)[O-])cc4)nnc3s2)[se]c2ncnc(Nc3ccc(Cl)cc3)c12	> 100	> 100	33.28 (≈ 58.6 µM)	46.92 (≈ 82.6 µM)	> 100	48.31 (≈ 85.1 µM)	> 100	> 100	> 100
O=C1O[C@H]([C@@H](O)CO)C(O)=C1O [ASCORBIC ACID]			12.27 (≈ 69.7 µM)	14.62 (≈ 83 µM)		15.24 (≈ 86.5 µM)			
O=C(O)c1cn(C2CC2)c2cc(N3CCNCC3)c(F)cc2c1=O [CIPROFLOXACIN]					6.25			6.25	
COc1ccc(-c2nnc3sc(-c4[se]c5ncnc(Nc6ccc(Cl)cc6)c5c4C)nn23)cc1	12.5	6.25 (≈ 11.3 µM)	12.75 (≈ 23.1 µM)	19.82 (≈ 35.8 µM)	25	21.09 (≈ 38.1 µM)	6.25 (≈ 11.3 µM)	25	12.5
Cc1c(-c2nn3c(-c4ccc(O)cc4)nnc3s2)[se]c2ncnc(Nc3ccc(Cl)cc3)c12	6.25	3.12 (≈ 5.79 µM)	11.02 (≈ 20.4 µM)	13.72 (≈ 25.5 µM)	6.25	15.38 (≈ 28.5 µM)	1.56 (≈ 2.89 µM)	3.12	6.25
